Compound activity deposited in PubChem BioAssay by Sanford-Burnham Center for Chemical Genomics.
Compounds with a hit are over-represented: about 2.5% of the library has one in this group of screens.
SENP6 inh – blocks the human protease SENP6; Q9GZR1; Recombinant SENP6 catalytic domain, aminoluciferin luminescence; inhibition, % at 10 µM; hit rate 1.8% among 330,000;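 active = inhibition above about 50% at the single tested dose, limit read from the data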;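 also: plate controls were DMSO wells with enzyme for no effect and DMSO wells lacking enzyme for full effect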
Target sequence (Q9GZR1 628-1112 limits assumed): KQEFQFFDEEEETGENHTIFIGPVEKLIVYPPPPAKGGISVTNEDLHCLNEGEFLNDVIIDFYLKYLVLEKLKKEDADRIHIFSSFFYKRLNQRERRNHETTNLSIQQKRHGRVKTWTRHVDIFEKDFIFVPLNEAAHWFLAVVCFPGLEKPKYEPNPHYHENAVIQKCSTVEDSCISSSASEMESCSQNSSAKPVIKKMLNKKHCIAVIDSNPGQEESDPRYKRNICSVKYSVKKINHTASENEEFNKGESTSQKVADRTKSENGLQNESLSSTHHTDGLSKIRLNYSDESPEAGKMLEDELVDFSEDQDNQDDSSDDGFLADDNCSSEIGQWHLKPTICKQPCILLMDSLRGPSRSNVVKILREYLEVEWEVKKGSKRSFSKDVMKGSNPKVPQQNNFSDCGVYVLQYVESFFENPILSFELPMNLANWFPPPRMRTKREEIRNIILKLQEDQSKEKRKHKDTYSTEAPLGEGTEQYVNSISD
SENP7 block – inhibitors of human SENP7 protease; AID 434973; recombinant SENP7, Z-RLRGG-aminoluciferin luminescence, 40 min; inhibition, % at 5 µM; Q9BQF6; hit rate 1.5% among 330,000;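 active = inhibition above about 50% at the single test dose, limit read from the data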;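 also: plate controls were DMSO with enzyme for no effect and no enzyme buffer wells for full effect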
SENP8 block-1 – SENP8 (human) protease inhibition; Q96LD8; recombinant SENP8, Nedd8 substrate fluorescence; inhibition, % at 20 µM; hit rate 0.64% among 360,000; AID 602440; in the data active = inhibition mostly above about 40%, no sharp cut-off; inactive = mostly below about 27%
SENP1 FRET inh – SENP1 (human) catalytic domain inhibition; Q9P0U3; recombinant SENP1 catalytic domain, CyPet-SUMO1-YPet FRET cleavage; inhibition, % at 10 µM; hit rate 0.21% among 360,000; AID 624204;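 active = inhibition at least 30% at 10 µM, raw YFP signal under a set limit, fluorescence ratio 0.5 to 1.5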;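 also: 0% = enzyme with DMSO and 100% = no enzyme wells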
Target sequence (Q9P0U3 419-644 limits assumed): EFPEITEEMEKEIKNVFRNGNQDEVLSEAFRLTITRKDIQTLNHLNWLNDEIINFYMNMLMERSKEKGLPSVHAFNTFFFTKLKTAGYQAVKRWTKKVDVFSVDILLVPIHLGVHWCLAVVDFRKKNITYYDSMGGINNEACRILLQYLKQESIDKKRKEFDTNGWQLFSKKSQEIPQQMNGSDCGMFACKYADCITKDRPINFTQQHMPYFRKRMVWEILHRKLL
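System: Recombinant human SENP1 catalytic domain, His6-tagged | Incubation: Enzyme reaction for 50 min at room temperature, dark | Medium: Tris pH 8 with BME, BSA, NP40 and catalase | Also added: 25 nM SUMO1 FRET substrate | Compound: 10 µM single point, 0.5% DMSO | Measured by: FRET fluorescence in CFP and YFP emission channels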
SENP8 block-2 – SENP8 protease inhibition; Q96LD8; purified SENP8, Z-RLRGG-aminoluciferin cleavage, luminescence; inhibition, % at 10 µM; hit rate 1.2% among 330,000; AID 2540; in the data active = inhibition above about 50%
SENP8 inh conf – confirmation of human SENP8 protease inhibitors; shares compounds with SENP8 block-1; purified SENP8, Nedd8-AMC/pro-Nedd8 cleavage fluorescence, 30 min; inhibition, % at 25 µM; hit rate 15% among 1,400; AID 624319; in the data active = inhibition mostly above about 39%, no sharp cut-off; inactive = mostly below about 34%
SENP1 inh conf – SENP1 (human) inhibition, single concentration confirmation | inhibition, % at 10 µM | hit rate 34% among 520 | AID 651678 | shares compounds with SENP1 FRET inh | recombinant SENP1, CyPet-SUMO1-YPet FRET cleavage; in the data active = inhibition mostly above about 35%, no sharp cut-off; inactive = mostly below about 32%;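 also: 0% = enzyme with DMSO and 100% = no enzyme control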
SENP1 kinetic – confirmation of human SENP1 SUMO protease inhibitors, kinetic. inhibition, % at 10 µM. recombinant SENP1, CyPet-SUMO1-YPet FRET kinetic cleavage. hit rate 26% among 520. shares compounds with SENP1 FRET inh; in the data active = inhibition mostly above about 32%, no sharp cut-off; inactive = mostly below about 29%;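 also: 0% = DMSO with enzyme and 100% = no enzyme substrate only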
An asterisk follows results filed as active; / = not tested or not shown.

SMILES | SENP6 inh | SENP7 block | SENP8 block-1 | SENP1 FRET inh | SENP8 block-2 | SENP8 inh conf | others
O=C(CCc1ccccc1)NC(=S)Nc1cccc(C(=O)O)c1 | -9 | 10 | 7 | 1 | -2 | /
Cc1ccc(-c2nnc(SCC(=O)N/N=C/c3c(C)nn(-c4ccccc4)c3C)n2-c2ccccc2)cc1 | 3 | 6 | 13 | 2 | 1 | /
Cc1ccc(NC(=O)c2cc(-c3ccc(C)c(C)c3O)n[nH]2)cc1C | 1 | 9 | 14 | 3 | -11 | /
CCOC(=O)[C@]12CCC=C1N(Cc1ccc3c(c1)OCO3)C(=O)[C@H](CC(=O)NCc1ccc(C)o1)C2 | / | / | 20 | 1 | / | /
CCN(CC)c1ccc(S(=O)(=O)N2CCOCC2)cc1NC(=O)COC(=O)/C=C/c1ccco1 | / | / | 4 | -4 | / | /
CCCCCCN1C=CC=C/C1=C\C=C(C#N)C#N | -7 | -9 | 43* | -13 | -5 | 29
Clc1nc2c(ccc3ccccc32)[nH]1 | -14 | 0 | 18 | 2 | -5 | /
O=C(NC1CC(=O)N(c2ccc3c(c2)OCCO3)C1)N1CCCCC1 (stereo not given) | -15 | 4 | 6 | 0 | -1 | /
N#CC(C#N)=C1NC2(CCCCC2)Cc2ccccc21 | -19 | 9 | 3 | -2 | -3 | /
CCOC(=O)c1sc(NC(=O)c2cc3ccccc3o2)nc1C | -36 | 34 | -402 | 0 | 10 | /
O=c1cc(-c2ccccc2)oc2ccccc12 | -11 | -1 | 43* | 0 | 5 | 19
CC(=O)Nc1ccc(S(=O)(=O)NN=c2sc3ccccc3n2C)cc1N | / | / | 8 | 17 | / | /
O=c1[nH]nc(CNc2ccc(O)cc2)c2ccccc12 | 10 | 49 | 114* | 10 | -1 | 26
O=C(CSc1nnc(SCc2ccc(Cl)cc2)s1)N/N=C/c1c[nH]c2ccccc12 | / | / | 28 | 3 | / | /
Clc1ccc(-c2ccc(C=Nc3ccc(N4CCOCC4)cc3)o2)cc1 | -5 | 3 | -103 | -68 | -1 | /
CCOC(=O)Cn1c(C)nc2c(C(=O)OCC)sc(C)c2c1=O | -22 | 2 | -241 | 2 | 2 | /
CCOC(=O)C1CCN(C(=O)c2ccccc2)C(CC)C1=O (stereo not given) | / | / | 13 | 1 | / | /
COc1ccc(/C=N/N=C(\N)c2nonc2N)cc1OC | 17 | 26 | 13 | 0 | 11 | /
O=C(O)COc1ccc2occ(C(=O)c3ccccc3)c2c1 | 36 | 12 | 24 | 2 | 12 | /
CC(C)(Oc1ccc(Cl)cc1)C(=O)OCc1nc2ccsc2c(=O)[nH]1 | -2 | 2 | 1 | 1 | 5 | /
Cc1ccn2c(=O)nc(SCC(=O)c3ccc(Cl)cc3)nc2c1 | -1 | -8 | -16 | -24 | 9 | /
CC1C/C(=N/Nc2ccc([N+](=O)[O-])cc2[N+](=O)[O-])CC(C)(C)C1 (stereo not given) | 6 | -3 | 46* | 3 | 0 | 12
NNc1nnc2c3cc(F)ccc3n(Cc3ccccc3)c2n1 | 11 | -10 | 37* | 1 | -4 | 14
O=C(N/N=C/c1ccc([N+](=O)[O-])o1)c1cc(-c2cccc(Br)c2)nc2ccccc12 | 0 | -6 | 41* | -8 | -5 | 18
N/C(CC(=O)NC1CCCCC1)=N\OCC(=O)Nc1ccc(Cl)c(Cl)c1 | -6 | 2 | -4 | 1 | -1 | /
SMILES | SENP6 inh | SENP7 block | SENP8 block-1 | SENP1 FRET inh | SENP8 block-2 | SENP8 inh conf | others
CCC(=O)c1ccc(OCc2cn(CC(=O)c3ccc(O)cc3)nn2)cc1 | / | / | 32* | 2 | / | 41*
COC(=O)C1=COC(OC2OC(CO)C(O)C(O)C2O)C2C1C=CC2(O)CO (stereo not given) | -19 | 4 | 41* | 4 | -10 | 5
Nn1c(-c2ccccc2Cl)nnc1-c1ccccc1Cl | 13 | 9 | 40* | 1 | -6 | 9
Cc1cc(C)cc(NC(=O)CCc2c(C)nn(-c3ccc(N4CCOCC4)nn3)c2C)c1 | 11 | -6 | -25 | 1 | -12 | /
CC(C)c1[nH]nc2c1C(C(C)C)C(C#N)=C(N)O2 (stereo not given) | -31 | -9 | 40* | 0 | 0 | 13
CC(C)C[C@H]1CN(CCCC[C@H]2CNC(=O)C(=O)N2CC2CCCCC2)C(=O)C(=O)N1CC1CCCCC1 | / | / | 14 | 2 | / | /
C/C(=N\N(C)C)C1=C(O)c2ccccc2C1=O | -6 | 1 | 18 | 2 | -6 | /
Cn1c(=O)c2c(nc(Br)n2C)n(C)c1=O | -5 | -2 | 41* | -1 | -5 | 0
Cc1nc(-c2ccccc2)sc1-c1ccnn1C | -4 | 7 | -420 | 1 | -5 | /
O=C(Nc1ccc(Br)cc1)C1CCCN1S(=O)(=O)c1cccs1 (stereo not given) | -22 | -11 | 3 | -2 | -11 | /
C=CCn1c(SCC(=O)Nc2cc(C)on2)nnc1C1COc2ccccc2O1 (stereo not given) | -16 | -13 | -6 | 1 | -10 | /
Clc1ccc(-n2nnc(-c3ncc[nH]3)n2)cc1Cl | 4 | 12 | 6 | -1 | -5 | /
O=[N+]([O-])c1ccc(C=NNc2ccccc2)cc1 | / | / | 44* | 72* | / | 25 | SENP1 inh conf=59*;SENP1 kinetic=43*
Cc1cc2c(cc1C)-n1nnnc1C(N(Cc1ccccc1)Cc1ccccc1)C(=O)N2 (stereo not given) | / | / | 7 | 1 | / | /
COc1ccc(CCNC(=O)C2CCN(S(=O)(=O)c3cnc[nH]3)CC2)cc1OC | -2 | 0 | 40* | 3 | 6 | 18
Nc1ccc(C2CCCc3nonc32)c2nonc12 (stereo not given) | 27 | 10 | 57* | 35* | 2 | 4 | SENP1 inh conf=51*;SENP1 kinetic=28
Cc1ccc(NC2=C(C(=O)c3ccccc3)N(C)S(=O)(=O)c3ccccc32)cc1 | 0 | 4 | 46* | 33* | 8 | 33 | SENP1 inh conf=35*;SENP1 kinetic=18
Cc1cccc(NS(=O)(=O)Cc2ccccc2)n1 | -9 | 0 | -496 | 1 | -2 | /
O=[N+]([O-])c1ccc(N/N=C/c2sc(N3CCOCC3)nc2-c2ccccc2)c(S(=O)(=O)Nc2ccc(Cl)cc2)c1 | / | / | 53* | -8 | / | 20
COc1ccc(N2C(=O)[C@@H]3[C@H](C2=O)[C@H]2c4ccccc4C=CN2[C@@H]3C(C)=O)cc1 | / | / | 63* | -19 | / | 93*
CCOc1ccccc1NC1=C(Cl)C(=O)N(Cc2ccccc2)C1=O | -12 | -9 | 41* | 2 | -4 | 17
Cc1ccc(-c2csc(NC(=O)c3cccc([N+](=O)[O-])c3)n2)cc1 | -2 | -9 | 48* | 3 | 0 | 19
COc1ccc(NC(=O)C2(C)CCN2C)cc1OC (stereo not given) | / | / | 6 | 1 | / | /
O=C1C2=C(c3ccccc31)[N+](=O)C1CCCCC1N2[O-] (stereo not given) | 50 | 31 | 84* | -1 | 28 | 61*
